ATG4B inh: blocks human ATG4B protease cleavage of LC3 substrate; 0.51% of 340,000 active; Q9Y4P1; inhibition, % at 8.33 µM; ATG4B cleavage of LC3-PLA2, NBD-HPC fluorescence, 1 h; in the data active means inhibition above about 40%
VIM-2 inh: blocks Pseudomonas aeruginosa VIM-2 metallo-beta-lactamase; inhibition, % at 5.6 µM; purified VIM-2, nitrocefin hydrolysis, epi-absorbance fluorescence; 0.89% of 290,000 active;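 active means inhibition above the mean of all tested compounds plus 3 SD, cutoff set per screening run, cut at about 7.5% in these data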;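 further: red hydrolysis product quenches plate fluorescence so inhibitors raise well fluorescence; 0% = enzyme with DMSO and 100% = DMSO without enzyme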
PvdQ acylase: blocks Pseudomonas aeruginosa PvdQ acylase activity. AID 488965. 0.063% of 340,000 active. purified PvdQ acylase, fluorescence plate reader. inhibition, % at 10 µM; in the data active means inhibition above about 30%, passing the limit was not always enough;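 further: 0% = vehicle neutral wells and 100% = reference inhibitor wells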
beta cell repl: MIN6 beta-cell proliferation induction | MIN6 cells proliferation, ATPlite luminescence, 48 h; cells starved in 0.2% serum; 100% = growth in 10% serum | proliferation, % at 10 µM | 0.29% of 330,000 active | AID 2380;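 active means compounds whose signal lies at least 3.5 SD above the mean of all wells on their plate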;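 further: 0% = DMSO-treated cells in low-serum medium and 100% = 10% serum control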
IMP-1 inhibitor: inhibitors of Pseudomonas aeruginosa IMP-1 metallo-beta-lactamase | purified IMP-1, nitrocefin hydrolysis, epi-absorbance fluorescence | inhibition, % at 5.6 µM | 0.45% of 290,000 active;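 active means inhibition above the mean plus 3 SD of all compounds in the same screening run, cut at about 4.5% in these data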;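 further: 0% = IMP-1 with DMSO and 100% = DMSO wells lacking enzyme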
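Assay system: purified recombinant IMP-1 beta-lactamase. Input: IMP-1 0.2 nM before substrate addition. Buffer or medium: Zinc- and detergent-supplemented HEPES buffer, pH 7.1. Schedule: 25 °C, 15 min preincubation, 25 min reaction. Signal: Epi-absorbance fluorescence, 480 nm excitation, 530 nm emission. Evaluation: percent inhibition from optical density relative to buffer-blank wells.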
HKDC1 inhibitor: HKDC1 (human) hexokinase inhibition | Q2TB90 | recombinant HKDC1, G6PDH/diaphorase resazurin coupled fluorescence | 0.16% of 340,000 active | inhibition, % at 20 µM;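 active means inhibition above about 35% when tested at 20 µM, limit read from the data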;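 further: plate controls were DMSO wells with enzyme for no effect and DMSO wells lacking enzyme for full effect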
Target sequence (Q2TB90 whole entry, looked up): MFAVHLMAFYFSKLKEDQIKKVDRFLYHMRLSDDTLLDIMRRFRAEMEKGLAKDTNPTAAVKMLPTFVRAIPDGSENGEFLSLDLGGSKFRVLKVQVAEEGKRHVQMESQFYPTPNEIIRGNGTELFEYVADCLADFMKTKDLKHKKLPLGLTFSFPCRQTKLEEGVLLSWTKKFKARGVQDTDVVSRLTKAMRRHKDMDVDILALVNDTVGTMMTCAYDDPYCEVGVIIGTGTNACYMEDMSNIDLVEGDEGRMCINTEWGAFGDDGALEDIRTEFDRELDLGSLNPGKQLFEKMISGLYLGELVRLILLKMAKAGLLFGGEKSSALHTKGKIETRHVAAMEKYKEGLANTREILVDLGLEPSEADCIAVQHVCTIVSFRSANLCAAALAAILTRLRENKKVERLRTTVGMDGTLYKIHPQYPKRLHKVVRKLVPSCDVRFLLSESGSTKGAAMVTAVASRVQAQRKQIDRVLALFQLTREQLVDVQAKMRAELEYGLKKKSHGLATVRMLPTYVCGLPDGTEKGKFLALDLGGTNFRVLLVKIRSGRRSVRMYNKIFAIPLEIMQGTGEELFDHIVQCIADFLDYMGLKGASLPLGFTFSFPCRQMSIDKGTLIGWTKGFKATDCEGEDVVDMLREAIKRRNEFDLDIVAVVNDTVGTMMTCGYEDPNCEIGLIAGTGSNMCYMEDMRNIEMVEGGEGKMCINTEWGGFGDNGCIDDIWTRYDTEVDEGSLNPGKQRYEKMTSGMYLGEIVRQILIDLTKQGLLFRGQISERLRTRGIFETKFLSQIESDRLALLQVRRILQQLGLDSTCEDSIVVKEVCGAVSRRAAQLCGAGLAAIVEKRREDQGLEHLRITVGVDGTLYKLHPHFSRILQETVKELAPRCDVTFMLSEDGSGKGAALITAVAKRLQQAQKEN
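Incubation: 90 min at room temperature in dark / Material: recombinant HKDC1 (HK5) hexokinase enzyme, produced in-house / Quantity: enzyme 5 µg/mL final / Compound: one dose of 20 µM, 1% DMSO / Reagent: glucose and ATP substrates / Buffer or medium: Tris pH 8.0 buffer with MgCl2, Tween-20, BSA, BME / Technique: resorufin fluorescence at 613 nm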
Starred values were filed as active, the others as inactive; · = no result given. An excerpt weighted towards active compounds, which were near 2% of everything screened.

SMILES | ATG4B inh | VIM-2 inh | PvdQ acylase | beta cell repl | IMP-1 inhibitor | HKDC1 inhibitor
O=C(N/N=C/c1coc2ccccc2c1=O)c1cc(Br)c(O)c(Br)c1 | 22 | -3 | -11 | 1 | 3 | 18
NCc1cc2c3c(c1)CCCN3CCC2 | -1 | 9.0* | -3 | -1 | -2 | 1
NC(=O)C(C1=CCCCC1)c1ccccc1 (stereo not drawn) | 0 | · | 3 | · | · | -5
Cc1ccc(N2C(=S)NC3c4cc(Cl)ccc4OC2(C)C3C(=O)N(C)C)cc1 (stereo not drawn) | -5 | -2 | -4 | 10* | -1 | 3
CN(C)c1ccc(C=c2c3ccccc3n3c2c2ccccc2[n+]3C)cc1 | 29 | · | -1 | · | · | 25
Cc1ccc(/C=N/N(C)C2=NS(=O)(=O)c3ccccc32)o1 | · | -1 | · | 2 | -3 | ·
COc1ccccc1C(=O)COC(=O)c1cc(S(=O)(=O)N2CCCCC2)ccc1N1CCOCC1 | -1 | · | -18 | 0 | · | 1
OC1=C(O)c2nc3cc(F)ccc3nc21 | 0 | 8.2* | 0 | -1 | -3 | -13
Cc1cccc2cc(CN(Cc3cccnc3)C(=O)c3ccncc3)c(=O)[nH]c12 | -2 | -1 | 1 | -2 | -3 | -2
Cc1ccc(SC(C)C(=O)Nc2ncn[nH]2)cc1 (stereo not drawn) | -7 | -6 | -12 | -4 | 39* | 1
CCCCC(NC(=O)Cc1c(C)c2cc3c(-c4ccccc4)coc3c(C)c2oc1=O)C(=O)O (stereo not drawn) | 11 | 8.5* | -15 | -7 | -4 | -1
CCC1CCCCN1CCCCOc1cccc(Cl)c1 (stereo not drawn) | 2 | -3 | 4 | -2 | -2 | -5
CCc1cc(=O)oc2c(C)c(O)c(CN3CCCCC3)cc12 | -2 | -3 | -20 | -4 | -2 | 1
O=C(COc1ccc2c3c(c(=O)oc2c1)CCCC3)NCc1cccnc1 | 0 | 9.2* | -7 | 1 | -2 | 6
Cc1c(=O)n(OCc2ccccc2)c2ccccc2[n+]1[O-] | -2 | -3 | 4 | -1 | -6 | 4
COC(=O)c1ccccc1NC(=O)c1sc(N)nc1C | -8 | 10* | -3 | 0 | -5 | 3
Cc1ccc(S(=O)(=O)Nc2ccc(Br)cc2C(NCC(=O)O)c2ccccc2)cc1 (stereo not drawn) | 2 | 0 | 1 | 0 | -1 | 1
CC(C)(C)NC(=O)c1ccc2nsnc2c1 | 6 | -3 | 2 | 0.0* | -2 | -5
Cc1coc2c(C)c3oc(=O)c(CCC(=O)N4C[C@H]5C[C@@H](C4)c4cccc(=O)n4C5)c(C)c3cc12 | -33 | 7.7* | -9 | -2 | -3 | 1
CC(C)(C)C(=O)NC(=C(Cl)Cl)P(=O)(O)O | 4 | 10* | -9 | -3 | 0 | -9
O=c1oc2ccccc2c2c1cnc1ccccc12 | -4 | · | -11 | · | · | 0
COc1cccc(C(=O)COC(=O)CCC(=O)c2ccccc2)c1 | 8 | -2 | 2 | 4 | -1 | -5
CN(C)P(=O)(Nc1cccc2ccccc12)Nc1cccc2ccccc12 | -7 | · | -6 | -3 | · | 1
O=[N+]([O-])CC(=Nc1ccc(Cl)cc1)N/N=C\c1oc(O)c2ccccc12 | 9 | -3 | -3 | -2 | -2 | 1
Cc1cc(C)cc(NC(=O)NCc2c(-c3ccccc3)noc2C)c1 | 17 | 0 | 3 | 1 | 0 | -7
SMILES | ATG4B inh | VIM-2 inh | PvdQ acylase | beta cell repl | IMP-1 inhibitor | HKDC1 inhibitor
CCn1c(=O)c2cc(C(=O)NCCCOC)sc2c2ccccc21 | -1 | 9.0* | -3 | 3 | -2 | 12
NC(=O)c1ccc(-n2nnnc2Oc2ccc(Br)cc2)cc1 | -1 | 1 | -7 | 5 | -1 | -2
COc1ccc(-c2csc(NC(=O)c3ccc(S(C)(=O)=O)cc3)n2)cc1 | -4 | -1 | 4 | -2 | 5.6* | -6
CCC1(CC)C(=O)NN(c2ccccc2)C1=O | -6 | -4 | -11 | -2 | -2 | -13
COc1ccc(S(=O)(=O)Nc2ccc(-c3ccc4nncn4n3)cc2)c(OC)c1 | -3 | · | -7 | 3 | · | 2
CC(OC(=O)c1cccc(S(=O)(=O)N(C)C)c1)C(=O)NCC(=O)Nc1ccc(F)c(F)c1F (stereo not drawn) | -4 | · | 0 | · | · | -4
O=C(Nc1ccccc1)N1CCN(S(=O)(=O)c2ccccc2)CC1 | -5 | -1 | 2 | 0 | -1 | -9
CCCCOc1ccc(C2OC34CCCCC3C(C#N)(C#N)C2(C#N)C(=N)O4)cc1 (stereo not drawn) | -5 | 0 | -21 | 9.8* | -1 | 6
Cc1ccc(C(=O)O)cc1N1C(=O)c2cccc3c([N+](=O)[O-])ccc(c23)C1=O | 9 | 1 | 1 | -5 | 6.1* | 14
COC(=O)c1ccc(NC(=O)Cn2nc(C(=O)Nc3ccc(C)cc3)ccc2=O)cc1 | 5 | 0 | -8 | 1 | 11* | -2
CCN(CC)CCCNC(=O)c1cc(Cl)c(NC(=O)C2=C(C)OCCS2)cc1OC | 7 | 11* | -14 | 1 | -2 | -1
Cc1ccc(NC(=O)C2=C(C(=O)O)CCCC2)cc1Br | -1 | 3 | -16 | 0 | 13* | -4
Cc1cc(-c2n[nH]c(=S)n2Cc2ccccc2)cs1 | 9 | 7.9* | -3 | -1 | 0 | -2
CCCCN(CC)CCNC(=O)c1cc2c(=O)[nH]c3ccc(C)cc3c2s1 | -10 | 8.3* | -15 | -4 | -3 | 10
COc1ccc(CN(C)C(=O)c2cc(S(=O)(=O)Nc3ccccc3F)ccc2C)c(OC)c1 | -1 | 1 | 5 | 5 | 4.8* | 1
Cc1ccc(-c2c3c([nH]c(=S)c2C#N)CCCC3)o1 | 2 | 2 | -2 | -1 | 9.7* | 2
COc1ccc(C(C)=O)cc1CSc1nc2ccccc2c(=O)n1-c1ccccc1 | 35 | 0 | -1 | -3 | -3 | -6
Cc1ccc(C(=O)Nc2ccccc2C(=O)NC(C(=O)O)C(C)C)cc1 (stereo not drawn) | 18 | -5 | -17 | -4 | -2 | 7
CCSCCOC(=O)C1=C(C)N(C)C(=O)NC1c1ccc2c(c1)OCO2 (stereo not drawn) | -4 | -1 | 12 | -3 | -1 | -8
Clc1ccc(-c2nnc(-c3ccco3)o2)cc1 | -7 | 0 | 58* | -2 | -1 | -7
CCOCCOc1nc2c(c(=O)n(C)c(=O)n2C)n1Cc1ccc(C)cc1 | -5 | -4 | -6 | -1 | -3 | -1
Fc1ccc(-c2cc(C(F)(F)F)nc(-n3cncn3)n2)cc1 | 0 | 9.7* | -9 | 0 | -3 | -2
C/C(=N\NC(=O)OC(C)(C)C)c1ccc(-n2ccnc2)cc1 | -3 | 1 | 1 | 4 | -1 | 7
CCC(=O)N1N=C(c2ccc(Cl)cc2)CC1c1ccco1 (stereo not drawn) | 7 | 9.5* | -8 | 2 | -3 | 0
COc1ccc(Nc2nc(N3CCN(S(C)(=O)=O)CC3)nc3ccccc23)c(OC)c1 | -1 | 4 | 10 | -1 | -3 | 2

Screening data: PubChem BioAssay, several laboratories
